Our source for the inhibition, Activity and IC50 values is ChEMBL document CHEMBL3414434, “Exploring the chemical space of ureidothiophene-2-carboxylic acids as inhibitors of the quorum sensing enzyme PqsD from Pseudomonas aeruginosa” (Eur J Med Chem, 2015).

The source made the active and inactive calls. No cut-off for these calls is given here. Starred links: 1 amine or outer side, 2 acyl side, 3 side chain; linkers in the order of their positions; H or OH if unused. Non-standard residues stand in square brackets, D forms with d. Residues, ends and D or L forms follow the SMILES beside them. *: point of attachment. X1 = COc1ccc(-c2cc(N*)c(C(=O)O)s2)cc1; AEEA = NCCOCCOCC(=O)O; CO = O=C([*:1])[*:2]

One experiment deals with Pseudomonas aeruginosa PA14. Nature of the experiment: Inhibition of PqsD in Pseudomonas aeruginosa PA14 assessed as reduction of HHQ level at 250 uM after 16 hrs by UHPLC-MS/MS analysis relative to control.
Regarding `CC[C@H](C)[C@H](NC(=O)[C@H](CCCNC(=N)N)NC(=O)[C@H](CCCNC(=N)N)NC(=O)[C@H](Cc1ccccc1)NC(=O)[C@H](CC(C)C)NC(=O)[C@H](CCCNC(=N)N)NC(=O)[C@H](CCCNC(=N)N)NC(=O)COCCOCCNC(=O)[C@H](Cc1ccccc1)NC(=O)Nc1cc(-c2ccc(OC)cc2)sc1C(=O)O)C(=O)N[C@@H](CC(C)C)C(=O)N[C@@H](CCCNC(=N)N)C(=O)N[C@@H](Cc1c[nH]c2ccccc12)C(=O)N[C@@H](CC(C)C)C(=O)O` ({X1-CO}-F[AEEA]RRLFRRILRWL-OH), the inhibition (usually the drop in the measured response relative to a control, in per cent) was “inactive”. Take `COc1ccc(-c2cc(NC(=O)N[C@@H](Cc3ccccc3)C(=O)SCCNC(C)=O)c(C(=O)O)s2)cc1`: the inhibition entry is “inactive”. Turning to `COc1ccc(-c2cc(NC(=O)N[C@@H](Cc3c[nH]cn3)C(=O)O)c(C(=O)O)s2)cc1`, the inhibition came out at 16%.

In a further experiment the target is T1, 2-heptyl-4(1H)-quinolone synthase PqsD (Pseudomonas aeruginosa) (UniProt A0A0C7ACN7).
T1 sequence (whole entry): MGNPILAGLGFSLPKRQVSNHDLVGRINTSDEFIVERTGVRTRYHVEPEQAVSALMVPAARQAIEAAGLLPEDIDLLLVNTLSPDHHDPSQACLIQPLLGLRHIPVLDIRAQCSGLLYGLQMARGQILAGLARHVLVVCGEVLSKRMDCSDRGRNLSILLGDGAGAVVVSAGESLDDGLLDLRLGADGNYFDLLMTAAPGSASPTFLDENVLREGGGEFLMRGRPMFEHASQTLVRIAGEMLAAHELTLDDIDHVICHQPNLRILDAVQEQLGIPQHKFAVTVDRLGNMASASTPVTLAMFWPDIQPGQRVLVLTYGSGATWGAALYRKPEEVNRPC
As to the kind of experiment: Inhibition of recombinant His6-tagged Pseudomonas aeruginosa PqsD expressed in Escherichia coli BL21 (deltaDE3) using anthraniloyl-CoA/beta-ketodecanoic acid as substrate assessed as HHQ formation at 50 uM preincubated for 10 mins followed by substrate addition by HPLC/MS-MS analysis relative to control. The procedure, abridged:
(§1)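 His6-PqsD was expressed in E. coli BL21(DE3) (IPTG, 16 °C, 16 h) and purified by single-step affinity. Assay buffer was 0.05 M MOPS pH 7.0 with 0.005% Triton X-100, plus 0.1 µM enzyme and inhibitor (0.5% DMSO final). After 10 min preincubation at 37 °C, anthraniloyl-CoA was added; β-ketodecanoic acid was the second substrate. HHQ was measured by HPLC-MS against DMSO controls set to 100%.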
Take `COc1ccc(-c2cc(NC(=O)N[C@@H](Cc3c[nH]cn3)C(=O)O)c(C(=O)O)s2)cc1`: the inhibition is 40%. Consider `O=C(Nc1ccsc1C(=O)O)N[C@@H](Cc1ccccc1)C(=O)O`, for which the inhibition result is “inactive”.

The subject of another experiment is Pseudomonas aeruginosa. As to the kind of experiment: Binding affinity to recombinant His6-tagged Pseudomonas aeruginosa PqsD/anthraniloyl-CoA complex at 25 to 100 uM by surface plasmon resonance analysis. The procedure, abridged:
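His6-PqsD on an SPR sensor chip. Running buffer was HEPES pH 7.4, 150 mM NaCl, 5% DMSO, 0.05% polysorbate 20. ACoA (100 µM) was injected for about 40 min to saturate the binding site, then flushed at higher flow for 30 min. Compounds were injected in sequence and equilibrium responses compared with untreated PqsD. Run in duplicate.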
For orientation: SPR reads the build-up and loss of mass on a sensor chip optically.
Take `O=C(Nc1cc(-c2ccc(-c3ccc(CO)cc3)cc2)sc1C(=O)O)N[C@@H](Cc1ccccc1)C(=O)O`: the outcome was Active.

The next experiment addresses T2, 2-heptyl-4(1H)-quinolone synthase PqsD (Pseudomonas aeruginosa, UniProt A0A0C7ACN7).
T2 sequence (A0A0C7ACN7 whole entry): T1 sequence (whole entry)
Nature of the experiment: (§2) Inhibition of recombinant His6-tagged Pseudomonas aeruginosa PqsD expressed in Escherichia coli BL21 (deltaDE3) using anthraniloyl-CoA/beta-ketodecanoic acid as substrate assessed as HHQ formation preincubated for 10 mins followed by substrate addition by HPLC/MS-MS analysis. The procedure, abridged:
as §1
With `COc1ccc(-c2cc(NC(=O)N[C@@H](CCC(=O)O)C(=O)O)c(C(=O)O)s2)cc1`, the IC50 (in general, the concentration that gives 50% inhibition) stood at 30.3 µM. Turning to `COc1ccc(-c2cc(NC(=O)NCC(=O)O)c(C(=O)O)s2)cc1`, the IC50 is 7 µM.

Regarding `COc1ccc(-c2cc(NC(=O)N[C@H](C(=O)O)C(C)C)c(C(=O)O)s2)cc1`, the half-maximal inhibitory concentration (IC50) amounted to 31.9 µM. Take `COc1ccc(-c2cc(NC(=O)N[C@@H](Cc3ccc(O)cc3)C(=O)O)c(C(=O)O)s2)cc1`: the IC50 stood at 29 µM. Turning to `COc1ccc(-c2cc(NC(=O)N[C@@H](Cc3ccccc3)C(=O)O)c(C(=O)O)s2)cc1`, the concentration for half-maximal inhibition (IC50) is 0.5 µM.

Consider `COc1ccc(-c2cc(NC(=O)N[C@@H](CC(N)=O)C(=O)O)c(C(=O)O)s2)cc1`, for which the 50% inhibitory concentration (IC50) was found to be 13.2 µM. Turning to `O=C(Nc1cc(-c2ccc(O)cc2)sc1C(=O)O)N[C@@H](Cc1ccccc1)C(=O)O`, the IC50 was 21.6 µM. Consider `O=C(Nc1cc(-c2ccc(-c3ccccc3)cc2)sc1C(=O)O)N[C@@H](Cc1ccccc1)C(=O)O`, for which the half-inhibitory concentration (IC50) worked out at 2.7 µM. Take `O=C(Nc1cc(-c2ccc(-c3ccc(C(O)c4ccccc4[N+](=O)[O-])cc3)cc2)sc1C(=O)O)N[C@@H](Cc1ccccc1)C(=O)O` (stereo not given in full): the IC50 is 0.36 µM. Regarding `COc1ccc(-c2cc(NC(=O)N[C@@H](Cc3ccccc3)C(=O)SCCNC(C)=O)c(C(=O)O)s2)cc1`, the half-maximal inhibitory concentration (IC50) was determined as 32 µM. For `COc1ccc(-c2cc(NC(=O)N[C@@H](CO)C(=O)O)c(C(=O)O)s2)cc1`, the IC50 is 19 µM. Consider `COc1ccc(-c2cc(NC(=O)NCP(=O)(O)O)c(C(=O)O)s2)cc1`, for which the concentration for half-maximal inhibition (IC50) turned out to be 7 µM. Consider `COc1ccc(-c2cc(NC(=O)N[C@@H](Cc3ccccc3)C(=O)O)c(C(=O)O)s2)c(C)c1`, for which the IC50 amounted to 7.5 µM. On to `O=[N+]([O-])c1ccccc1C(O)c1ccccc1` (stereo not given), for which the IC50 was 1 µM. Regarding `O=C(Nc1cc(-c2ccccc2)sc1C(=O)O)N[C@@H](Cc1ccccc1)C(=O)O`, the IC50 is 3.8 µM. As for `COc1ccc(-c2cc(NC(=O)N[C@@H](Cc3ccc(Cl)cc3)C(=O)O)c(C(=O)O)s2)cc1`, the IC50 stood at 13.8 µM. Consider `COc1ccc(-c2cc(NC(=O)N[C@@H](CCc3ccccc3)C(=O)O)c(C(=O)O)s2)cc1`, for which the concentration for half-maximal inhibition (IC50) is 33.7 µM.

For `COc1ccc(-c2cc(NC(=O)N[C@@H](Cc3ccccc3)C(=O)O)cs2)cc1`, the IC50 was found to be 11.5 µM. Take `O=[N+]([O-])c1ccccc1CO`: the IC50 turned out to be 2 µM. As for `O=C(Nc1cc(-c2cccc(-c3ccccc3)c2)sc1C(=O)O)N[C@@H](Cc1ccccc1)C(=O)O`, the concentration for half-maximal inhibition (IC50) amounted to 6.2 µM. For the compound `O=C(Nc1cc(-c2cccc(-c3ccc(CO)cc3)c2)sc1C(=O)O)N[C@@H](Cc1ccccc1)C(=O)O`, the IC50 stood at 19.4 µM. Turning to `COc1ccc(-c2cc(NC(=O)N[C@@H](Cc3c[nH]c4ccccc34)C(=O)O)c(C(=O)O)s2)cc1`, the IC50 came out at 5 µM. Regarding `O=C(Nc1cc(-c2ccc(-c3ccc(CO)cc3)cc2)sc1C(=O)O)N[C@@H](Cc1ccccc1)C(=O)O`, the IC50 was 0.14 µM.

The target of another experiment is T1, 2-heptyl-4(1H)-quinolone synthase PqsD (Pseudomonas aeruginosa). The description is as §2. The procedure, abridged: as §1
Take `CC[C@H](C)[C@H](NC(=O)[C@H](CCCNC(=N)N)NC(=O)[C@H](CCCNC(=N)N)NC(=O)[C@H](Cc1ccccc1)NC(=O)[C@H](CC(C)C)NC(=O)[C@H](CCCNC(=N)N)NC(=O)[C@H](CCCNC(=N)N)NC(=O)COCCOCCNC(=O)[C@H](Cc1ccccc1)NC(=O)Nc1cc(-c2ccc(OC)cc2)sc1C(=O)O)C(=O)N[C@@H](CC(C)C)C(=O)N[C@@H](CCCNC(=N)N)C(=O)N[C@@H](Cc1c[nH]c2ccccc12)C(=O)N[C@@H](CC(C)C)C(=O)O` ({X1-CO}-F[AEEA]RRLFRRILRWL-OH): the inhibition entry is “Active”.
